Experimental data from ChEMBL document CHEMBL1255524, “Identification of 2,3,6-trisubstituted quinoxaline derivatives as a Wnt2/β-catenin pathway inhibitor in non-small-cell lung cancer cell lines” (Bioorg Med Chem Lett, 2010).
Activity calls are given as the source filed them. The rule behind the calls is not given here.

How the values were obtained:
[1] = biological target: T1, Protein Wnt-2 (Homo sapiens) (UniProt P09544); assay: Inhibition of Wnt2 signaling pathway in human A549 cells assessed as inhibition of beta-casein-mediated Tcf/Lef transcriptional activity after 24 hrs by dual luciferase reporter gene assay relative to control; assay type: cell-based; set-up: concentration or dose not given beside the values; conditions: concentration not given here
T1 sequence (whole entry): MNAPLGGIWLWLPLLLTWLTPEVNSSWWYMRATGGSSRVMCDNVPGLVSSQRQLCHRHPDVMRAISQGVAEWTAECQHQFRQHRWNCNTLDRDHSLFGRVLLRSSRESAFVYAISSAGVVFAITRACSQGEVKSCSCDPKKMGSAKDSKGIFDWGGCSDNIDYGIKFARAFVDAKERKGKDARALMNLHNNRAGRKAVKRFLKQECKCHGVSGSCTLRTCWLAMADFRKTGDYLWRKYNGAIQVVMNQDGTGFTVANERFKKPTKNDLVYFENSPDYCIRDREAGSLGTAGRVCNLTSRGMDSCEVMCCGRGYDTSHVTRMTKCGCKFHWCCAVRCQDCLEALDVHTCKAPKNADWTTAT
How it was run: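 A549/Wnt2 cells (4 × 10⁴) transiently co-transfected with 1 lg pSuperTopflash (eight Tcf sites upstream of firefly luciferase) or pSuperFopflash (mutated Tcf sites, negative control) plus 15 ng pRL-TK. Compounds applied at the proliferation IC₅₀, 37 °C, 24 h. Lysed; firefly and Renilla read by dual-luciferase. Firefly/Renilla ratio, triplicates, mean ± SEM, relative to untreated cells.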

[2] = Inhibition of […] signaling in human A549 cells assessed as inhibition of cell proliferation at 15% of IC50 concentration after 24 to 48 hrs by MTT assay; assay type: cell-based
[3] = system: A549; assay: Reduction of beta-casein expression level in human A549 cells expressing Wnt2 by Western blotting; assay type: functional, cell-based
[4] = system: A549; assay: Reduction of beta-casein expression level in cytosolic fraction of human A549 cells expressing Wnt2 by Western blotting; assay type: functional, cell-based
[5] = system: A549; assay: Reduction of beta-casein expression level in nuclear fraction of human A549 cells expressing Wnt2 by Western blotting; assay type: functional, cell-based
[6] = Inhibition of […] signaling in human H460 cells assessed as inhibition of cell proliferation after 24 hrs by MTT assay; assay type: cell-based
[7] = Inhibition of […] signaling in human A549 cells assessed as inhibition of cell proliferation after 24 hrs by MTT assay; conditions: A549, 24 h
[8] = Inhibition of […] signaling in human A549 cells assessed as inhibition of cell proliferation after 24 to 48 hrs by MTT assay; assay type: cell-based
How it was run: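 MTS proliferation assay in A549/Wnt2 cells. Cells seeded at 5 × 10³ per well and left about 24 h to attach. Compounds added at various concentrations; growth read at 24 and 48 h after treatment. MTS reagent for 30 min at 37 °C in CO₂, then absorbance at 490 nm.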

[9] = biological target: T1, Protein Wnt-2 (Homo sapiens); assay: Inhibition of Wnt2 signaling pathway in human H460 cells assessed as inhibition of beta-casein-mediated Tcf/Lef transcriptional activity IC50 concentration after 24 hrs by dual luciferase reporter gene assay relative to control; assay type: cell-based
How it was run: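 H460/Wnt2 cells transiently co-transfected with SuperTopflash and pRL-TK Renilla control. Compounds given at the A549 proliferation IC₅₀, 37 °C, 24 h. Dual firefly/Renilla luciferase read-out as normalized ratio, triplicates, mean ± SEM, versus untreated cells.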

[10] = Inhibition of […] signaling in human A549 cells assessed as inhibition of cell proliferation at 30% of IC50 concentration after 24 to 48 hrs by MTT assay; assay type: cell-based

SMILES | inhibition [1] [%] | inhibition [2] | Activity [3] | Activity [4] | Activity [5] | inhibition [6] | IC50 [7] [nM] | inhibition [8] | inhibition [9] [%] | inhibition [10]
CN(C)CCOc1nc2ccccc2nc1C#Cc1ccccc1 | 30 | Active | Active | Active | Active | Active | 758 |  |  | 
COc1cccc2nc(OCCN3CCCC3)c(C#Cc3ccccc3)nc12 |  | Active | Active | Active | Active | Active | 1890 | Dose-dependent effect |  | 
CN1CCC[C@H]1COc1nc2ccc(N)cc2nc1C#Cc1ccccc1 | > 80 | Active | Active | Active | Active | Active | 3800 |  | > 80 | 
CCN(CC)CCOc1nc2cc(NC(=O)N(C)Cc3ccc(F)cc3)ccc2nc1C#Cc1ccc(N(C)C)cc1 | > 80 | Active | Active | Active | Active | Active | 7900 |  |  | 
Cc1ccc2nc(OCCC3CCCN3C)c(C#Cc3ccccc3)nc2c1 (stereo not given) | 30 | Active | Active | Active | Active | Active | 905 | Dose-dependent effect |  | 
COc1cccc(C#Cc2nc3ccc(NC(=O)c4ccc(F)cc4)cc3nc2OC2CCN(C)CC2)c1 |  | Active | Active | Active | Active | Active | 3540 |  |  | 
CN(C)c1ccc(C#Cc2nc3cc(F)ccc3nc2OCCCN2CCCCC2)cc1 | 30 | Active | Active | Active | Active | Active | 3770 |  |  | 
COc1ccc(C#Cc2nc3cc(F)ccc3nc2OCCOCCN(C)C)cc1 | > 80 | Active | Active | Active | Active | Active | 2340 |  | > 80 | Active
COc1c(C[C@@H](C)OC(=O)Oc2ccc(O)cc2)c2c3c(C[C@@H](C)OC(=O)c4ccccc4)c(OC)c(=O)c4c(O)cc(OC)c(c5c(OC)cc(O)c(c1=O)c52)c43 [CALPHOSTIN C] |  |  |  |  |  |  | 3200 |  |  | 
COc1nc2ccc(NC(=O)Nc3ccc(C(C)(C)C)cc3)cc2nc1NCCN1CCCCC1 | 30 | Active | Active | Active | Active | Active | 5010 |  |  | Active
CCN(CC)CCOc1nc2cc(NC(=O)c3ccc(C)cc3)ccc2nc1C#Cc1ccc(OC)cc1C |  | Active | Active | Active | Active | Active | 1780 |  |  | 
Cc1ccc(C#Cc2nc3ccccc3nc2OCCN2CCCC2)cc1 |  | Active | Active | Active | Active | Active | 1320 |  |  | 
Cc1cccc(C#Cc2nc3ccccc3nc2OCCCN2CCCCC2)c1 | 30 | Active | Active | Active | Active | Active | 1610 |  |  | 
Cc1ccc(C#Cc2nc3ccc(NC(=O)N4CCN(c5ccccn5)CC4)cc3nc2OCCN2CCCC2)cc1 | 30 | Active | Active | Active | Active | Active | 4760 | Dose-dependent effect |  | 
